Assay results from different studies.
Lines come from different studies, so protocols differ.
Target: Ephrin type-B receptor 2 (EPHB2, Homo sapiens, UniProt P29323)
Sequence (P29323 19-1055, as in one of the studies): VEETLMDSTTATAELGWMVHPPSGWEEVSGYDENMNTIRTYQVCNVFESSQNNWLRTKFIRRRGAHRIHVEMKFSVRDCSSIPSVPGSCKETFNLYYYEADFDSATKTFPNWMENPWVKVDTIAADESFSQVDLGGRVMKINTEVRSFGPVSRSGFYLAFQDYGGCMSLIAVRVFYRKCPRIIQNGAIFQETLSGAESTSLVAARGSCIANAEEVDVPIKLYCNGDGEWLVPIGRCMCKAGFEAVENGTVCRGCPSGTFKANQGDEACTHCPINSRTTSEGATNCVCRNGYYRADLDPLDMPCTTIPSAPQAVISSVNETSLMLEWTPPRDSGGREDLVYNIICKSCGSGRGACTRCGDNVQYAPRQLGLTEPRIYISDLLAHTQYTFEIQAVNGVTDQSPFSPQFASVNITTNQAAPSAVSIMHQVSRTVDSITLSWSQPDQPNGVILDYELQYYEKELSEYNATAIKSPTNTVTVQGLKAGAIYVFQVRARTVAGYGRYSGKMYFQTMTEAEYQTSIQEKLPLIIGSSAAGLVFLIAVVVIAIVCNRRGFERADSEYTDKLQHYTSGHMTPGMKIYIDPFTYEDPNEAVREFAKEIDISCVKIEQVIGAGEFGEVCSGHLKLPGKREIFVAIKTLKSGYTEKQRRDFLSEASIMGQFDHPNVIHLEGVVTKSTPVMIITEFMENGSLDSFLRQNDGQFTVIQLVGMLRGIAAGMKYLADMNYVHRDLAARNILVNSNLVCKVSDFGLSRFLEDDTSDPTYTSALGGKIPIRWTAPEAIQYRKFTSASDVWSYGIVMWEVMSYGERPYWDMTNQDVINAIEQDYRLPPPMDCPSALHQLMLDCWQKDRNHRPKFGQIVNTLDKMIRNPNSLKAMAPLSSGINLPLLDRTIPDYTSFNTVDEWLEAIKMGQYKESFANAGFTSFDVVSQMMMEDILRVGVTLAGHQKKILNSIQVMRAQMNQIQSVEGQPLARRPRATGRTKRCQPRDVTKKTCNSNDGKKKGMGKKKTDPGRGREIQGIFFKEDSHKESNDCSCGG

Structure (SMILES)	read-out	technique	tested at	remaining binding [%]
O=C(c1ccc(Nc2nccc(-c3cc4ccccc4s3)n2)cc1)N1CCC(N2CCCC2)CC1	binding	competition with immobilised ligand	1 µM	100
c1cncc(-c2cccc(Nc3nccc(NC4CCCCC4)n3)c2)c1	binding	competition with immobilised ligand	10 µM	90
C[C@@H]1CN(c2cc(-c3n[nH]c4ccc(OC5(C)CC5)cc34)ncn2)C[C@H](C)O1	cell-free assay	competition with immobilised ligand	0.1 µM	90
C[C@H]1CCN(c2nccc(-c3cnn4ncccc34)n2)C1	binding	–	1 µM	0
Cc1nccc(COC(=O)N2C[C@@H]3[C@@H](CNC(=O)c4ccc5[nH]nnc5c4)[C@@H]3C2)n1	cell-free assay	competition with immobilised ligand	1 µM	100
N[C@H]1CCN(c2nccc(-c3cnn4ncccc34)n2)C1	binding	–	1 µM	100
Cn1cc(Cl)c2c(Oc3c(F)cc(Nc4cc(Cl)nc(N)n4)cc3F)ccnc21	cell-free assay	competition with immobilised ligand	0.1 µM	100
CN(C)c1nccc(-c2cnn3ncccc23)n1	binding	–	1 µM	71
Cc1nc(Cc2cccc(C(F)(F)F)c2)sc1-c1ccc(C(N)=O)nc1	cell-free assay	competition with immobilised ligand	1 µM	86
CNC(=O)[C@@H]1CC[C@@H](n2c(-c3ccc4cnccc4c3)nc3ccc(C(=O)NCc4cccc(C(N)=O)c4)cc32)C1	binding	competition with immobilised ligand	1 µM	96
O=C(c1ccc(Nc2ncc(Cl)c(-c3ccc(Cl)s3)n2)cc1)N1CCC(N2CCCC2)CC1	binding	competition with immobilised ligand	1 µM	88
O=C(NCC1CCOCC1)c1n[nH]cc1NC(=O)c1c(F)cccc1F	binding	competition with immobilised ligand	1 µM	98
c1cnn2ncc(-c3ccnc(N4CCC45COC5)n3)c2c1	binding	–	1 µM	100
CO[C@@H](C)c1c(Nc2ccc([C@H](N(C)C(=O)C3CCS(=O)(=O)CC3)C(F)(F)F)cc2)cnc2cc(Cl)nn12	cell-free assay	competition with immobilised ligand	1 µM	76
Nc1ncc2c(n1)-c1c([nH]c3ccc(C#CC4CC4)cc13)CCCC2	binding	competition with immobilised ligand	1 µM	90
CN(c1nccc(-c2cnn3ncccc23)n1)C1CC1	binding	–	1 µM	100
COc1cnc(Nc2cccc(S(N)(=O)=O)c2)nc1N1CCN(c2ccccc2)CC1	binding	competition with immobilised ligand	1 µM	100
COc1ccnn2ncc(-c3ccnc(N(C)C)n3)c12	binding	–	1 µM	100
O=C(NC[C@@H]1[C@H]2CN(C(=O)OCc3cc(C(F)(F)F)cc(C(F)(F)F)c3)C[C@@H]12)c1ccc2[nH]nnc2c1	cell-free assay	competition with immobilised ligand	1 µM	100
